# Measurements as given in ChEMBL document CHEMBL5705889, “Novel mutant-selective EGFR kinase inhibitors against EGFR T790M” (Nature, 2009).
# Active and inactive are the calls of the source. The calls are words filed in the database; no cut-off is given here.
# Columns and labels:
# [1] = system: Mus musculus; assay: Invivo antitumor activity in transgenic mouse harboring EGFR del19/T790M mutant assessed as increase in fibrosis at 25 mg/kg administered via gavage for 2 weeks by H&E staining based analysis; format: functional, organism-based
# Summary of the method: (§1)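 EGFR-TL (L858R/T790M) or exon19 deletion-T790M (TD) inducible bitransgenic mice dosed by oral gavage daily at 25 mg/kg; vehicle 10% 1-methyl-2-pyrrolidinone:90% PEG-300. Tumors followed by MRI; lung histology by standard protocols.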
# [2] = biological target: Cyclin-G-associated kinase (Homo sapiens, UniProt O14976); assay: Binding affinity to GAK (unknown origin) assessed as dissociation constant
# Chain of Cyclin-G-associated kinase (O14976 whole entry): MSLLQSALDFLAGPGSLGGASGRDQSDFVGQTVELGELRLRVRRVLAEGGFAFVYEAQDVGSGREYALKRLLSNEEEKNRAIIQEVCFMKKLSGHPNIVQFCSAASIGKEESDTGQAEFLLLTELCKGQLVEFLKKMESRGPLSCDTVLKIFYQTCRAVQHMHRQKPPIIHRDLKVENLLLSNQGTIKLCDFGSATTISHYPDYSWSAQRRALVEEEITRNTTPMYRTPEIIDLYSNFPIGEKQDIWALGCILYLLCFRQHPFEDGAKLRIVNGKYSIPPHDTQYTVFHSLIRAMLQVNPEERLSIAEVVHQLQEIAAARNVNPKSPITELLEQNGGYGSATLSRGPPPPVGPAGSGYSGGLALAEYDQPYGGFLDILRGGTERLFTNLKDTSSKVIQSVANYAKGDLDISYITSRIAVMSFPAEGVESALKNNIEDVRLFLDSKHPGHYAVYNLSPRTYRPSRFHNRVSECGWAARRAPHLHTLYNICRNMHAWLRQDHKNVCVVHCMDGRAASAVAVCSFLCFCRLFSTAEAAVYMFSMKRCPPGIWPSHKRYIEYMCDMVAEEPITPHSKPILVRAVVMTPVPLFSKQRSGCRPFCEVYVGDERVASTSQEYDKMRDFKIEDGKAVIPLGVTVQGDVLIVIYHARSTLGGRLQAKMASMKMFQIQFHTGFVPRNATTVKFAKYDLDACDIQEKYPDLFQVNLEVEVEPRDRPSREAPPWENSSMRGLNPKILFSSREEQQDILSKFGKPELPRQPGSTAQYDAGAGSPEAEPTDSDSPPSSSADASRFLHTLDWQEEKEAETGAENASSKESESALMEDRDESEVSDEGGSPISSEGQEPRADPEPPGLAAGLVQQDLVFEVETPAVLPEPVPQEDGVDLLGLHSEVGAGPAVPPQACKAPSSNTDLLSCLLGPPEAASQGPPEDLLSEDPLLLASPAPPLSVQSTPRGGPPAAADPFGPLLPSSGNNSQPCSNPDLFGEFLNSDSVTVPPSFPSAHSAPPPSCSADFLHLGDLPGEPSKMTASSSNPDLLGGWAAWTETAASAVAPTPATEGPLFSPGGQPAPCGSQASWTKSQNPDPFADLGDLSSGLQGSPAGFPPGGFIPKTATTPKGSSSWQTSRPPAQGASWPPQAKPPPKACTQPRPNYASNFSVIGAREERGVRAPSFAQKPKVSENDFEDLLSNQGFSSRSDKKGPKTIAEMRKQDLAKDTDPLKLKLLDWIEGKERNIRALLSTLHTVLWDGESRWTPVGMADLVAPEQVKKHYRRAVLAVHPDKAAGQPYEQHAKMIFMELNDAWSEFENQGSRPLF
# [3] = Toxicity in mouse harboring EGFR del E746_A750/T790M mutant assessed as effect on body weight at 25 mg/kg administered via gavage for 2 weeks; format: organism-based; settings: in vivo, po, 336 h
# Summary of the method: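 Inducible bitransgenic tumor mice gavaged daily, 25 mg/kg, vehicle NMP (10% 1-methyl-2-pyrrolidinone, 90% PEG-300), compared against vehicle-treated mice; weight, serum creatine and total white blood cell count monitored during the study.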
# [4] = system: Mus musculus; assay: In vivo inhibition of ERK1/2 phosphorylation in transgenic mouse harboring EGFR L858R/T790M mutant at 2.5 to 25 mg/kg administered as two doses separated by 16 hours by immunoblot analysis; format: functional, organism-based; settings: dose 2.5-25 mg/kg
# Summary of the method: (§2)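 Transgenic mice gavaged with compound in 10% 1-methyl-2-pyrrolidinone:90% PEG-300 vehicle; phosphorylation assessed in tissue by immunoblotting per standard protocols.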
# [5] = biological target: NUAK family SNF1-like kinase 1 (Homo sapiens, UniProt O60285); assay: Binding affinity to ARK5 (unknown origin) assessed as dissociation constant
# Chain of NUAK family SNF1-like kinase 1 (O60285 whole entry): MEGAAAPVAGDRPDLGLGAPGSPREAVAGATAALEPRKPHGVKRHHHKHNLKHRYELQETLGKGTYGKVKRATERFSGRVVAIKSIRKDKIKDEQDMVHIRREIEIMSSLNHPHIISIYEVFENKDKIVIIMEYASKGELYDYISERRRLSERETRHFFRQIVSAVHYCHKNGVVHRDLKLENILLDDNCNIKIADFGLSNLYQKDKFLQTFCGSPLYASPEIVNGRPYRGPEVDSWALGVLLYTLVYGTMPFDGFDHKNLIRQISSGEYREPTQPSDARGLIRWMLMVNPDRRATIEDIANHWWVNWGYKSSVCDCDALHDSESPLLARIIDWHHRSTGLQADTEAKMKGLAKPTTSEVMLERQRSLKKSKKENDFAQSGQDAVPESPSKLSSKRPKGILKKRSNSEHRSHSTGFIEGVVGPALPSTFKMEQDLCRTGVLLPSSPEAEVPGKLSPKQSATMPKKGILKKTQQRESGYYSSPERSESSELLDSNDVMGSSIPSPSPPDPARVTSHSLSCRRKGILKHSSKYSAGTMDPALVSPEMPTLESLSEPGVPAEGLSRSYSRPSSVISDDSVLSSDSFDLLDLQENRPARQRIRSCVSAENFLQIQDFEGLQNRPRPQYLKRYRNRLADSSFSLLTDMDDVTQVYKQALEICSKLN
# [6] = system: BaF3; assay: cells; format: functional, cell-based; settings: Mus musculus, BaF3, 72 h
# [7] = Drug concentration in mouse plasma at 1 mg/kg, iv administered as single dose and measured after 0.08 hrs; format: ADME, organism-based
# [8] = system: BaF3; assay: cells; format: functional, cell-based; settings: Mus musculus, BaF3, 72 h; remark: listed apart in the source
# [9] = system: BaF3; assay: cells; format: functional, cell-based; settings: Mus musculus, BaF3, 72 h; remark: listed apart in the source
# [10] = system: Mus musculus; assay: Invivo antitumor activity in transgenic mouse harboring EGFR del19/T790M mutant assessed as reduction in small residual nodules in tumor at 25 mg/kg administered via gavage for 2 weeks by H&E staining based analysis; format: functional, organism-based; summary of the method: as §1
# [11] = biological target: Mitogen-activated protein kinase; ERK1/ERK2 (Homo sapiens) (UniProt P27361+P28482); assay: Inhibition of ERK1/2 phosphorylation in human PC9 Gefitinib-resistant (GR) cells at 0.01 to 1 uM incubated for 16 hrs by immunoblot analysis; format: cell-based; settings: PC9 Gefitinib-resistant (GR) cell, dose 0.01-1 µM
# Chain of Mitogen-activated protein kinase; ERK1/ERK2 (Homo sapiens) (P27361 whole entry, looked up): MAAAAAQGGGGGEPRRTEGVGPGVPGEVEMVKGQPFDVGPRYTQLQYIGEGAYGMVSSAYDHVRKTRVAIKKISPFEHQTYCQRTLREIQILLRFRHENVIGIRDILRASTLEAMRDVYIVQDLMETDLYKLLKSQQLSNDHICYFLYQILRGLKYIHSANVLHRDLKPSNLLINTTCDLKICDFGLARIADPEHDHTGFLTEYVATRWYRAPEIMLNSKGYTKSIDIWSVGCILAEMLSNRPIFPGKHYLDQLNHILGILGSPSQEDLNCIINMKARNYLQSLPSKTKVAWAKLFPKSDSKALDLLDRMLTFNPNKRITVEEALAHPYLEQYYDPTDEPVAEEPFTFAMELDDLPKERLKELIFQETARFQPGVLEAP
# Chain of Mitogen-activated protein kinase; ERK1/ERK2 (Homo sapiens) (P28482 whole entry, looked up): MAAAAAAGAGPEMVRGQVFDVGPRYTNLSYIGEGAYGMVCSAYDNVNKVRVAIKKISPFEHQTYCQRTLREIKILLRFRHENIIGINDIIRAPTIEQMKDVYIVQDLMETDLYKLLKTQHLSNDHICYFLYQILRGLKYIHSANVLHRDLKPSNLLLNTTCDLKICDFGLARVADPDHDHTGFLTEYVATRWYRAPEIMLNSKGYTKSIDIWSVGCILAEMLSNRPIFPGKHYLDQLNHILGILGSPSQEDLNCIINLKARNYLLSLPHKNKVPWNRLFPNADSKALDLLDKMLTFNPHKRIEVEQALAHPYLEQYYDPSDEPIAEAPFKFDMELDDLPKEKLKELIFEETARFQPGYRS
# [12] = system: Mus musculus; assay: In vivo antitumor activity in transgenic mouse harboring EGFR delE746_A750/T790M mutant assessed as increase in TUNEL positive cells at 25 mg/kg administered via gavage for 2 weeks by immunohistochemical analysis; format: functional, organism-based
# Summary of the method: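 Transgenic EGFR T790M mutant mice were given daily gavage at 25mg/kg in 10% 1-methyl-2-pyrrolidinone:90% PEG-300 vehicle, alongside vehicle-alone controls. Tumor tissue was immunostained by standard protocols, and TUNEL-positive and Ki67-positive cells were counted.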
# [13] = system: Mus musculus; assay: In vivo inhibition of ERK1/2 phosphorylation in transgenic mouse harboring EGFR del E746_A750/T790M mutant at 2.5 to 25 mg/kg administered as two doses separated by 16 hours by immunoblot analysis; format: functional, organism-based; settings: dose 2.5-25 mg/kg; summary of the method: as §2
# [14] = Drug concentration in mouse plasma at 1 mg/kg, iv administered as single dose and measured after 0.5 hrs; format: ADME, organism-based
# [15] = system: BaF3; assay: Prevention of EGFR T790M mutant development in mouse BaF3 cells harboring delE746_A750 mutant assessed as reduction in resistant clones with T790M mutant at 0.001 to 1 uM; format: functional, cell-based; settings: dose 0.001-1 µM
# Summary of the method: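 Ba/F3 cells with EGFR L858R or delE746_A750 mutagenized with N-ethyl-N-nitrosourea, then expanded in 100 nM or 1 μM inhibitor; resistant clones isolated and characterized for EGFR T790M.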
# [16] = system: Mus musculus; assay: In vivo antitumor activity in transgenic mouse harboring EGFR Del19/T790M mutant assessed as tumor regression at 25 mg/kg, administered via gavage for 2 weeks; format: functional, organism-based
# Summary of the method: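 Inducible bitransgenic mice carrying EGFR T790M/L858R or exon19 deletion-T790M were dosed by daily gavage at 25mg/kg. The vehicle was 10% 1-methyl-2-pyrrolidinone:90% PEG-300, and the control group received vehicle alone. Tumor response was followed by MRI scanning.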
smiles,measurement,setting,value
C=CC(=O)Nc1cccc(Oc2nc(Nc3ccc(N4CCN(C)CC4)cc3OC)ncc2Cl)c1,Activity,[1],Active
same,Kd,[2],91 nM
same,Activity,[3],Non-Toxic
same,inhibition,[4],Active
same,Kd,[5],91 nM
same,IC50,[6],157 nM
same,concentration at 0.08 h,[7],1130 ng/mL
same,IC50,[8],3 nM
same,IC50,[9],1860 nM
same,Activity,[10],Active
same,inhibition,[11],Active
same,Activity,[12],Active
same,inhibition,[13],Active
same,concentration at 0.5 h,[14],451 ng/mL
same,Activity,[15],Active
same,Activity,[16],Active
